Screening data: PubChem, Broad Institute
Shown are actives, neighbours in structure and some others; about 3.1% of the full set was active somewhere.
GSIS activator = GLuc luminescence reporter in INS-1E cells, primary screen for activators of glucose-dependent secretion of insulin | INS-1E GLuc reporter insulin secretion, 2-3 h | hit rate 0.61% among 370,000 | activation, % at 16.6 µM;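 active = lowest replicate activation of at least 40%, so every replicate reaches that level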;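 also: 0% = median of neutral control wells and 100% = median of IBMX positive control wells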
CFTR F508del cor = F508del CFTR correction, initial screen, CFBE line, single point | activity (quench increase), % at 7.58 µM | CFBE cells, YFP halide quenching; stimulated with forskolin plus potentiator P3; % fluorescence drop versus neutral controls | hit rate 0.36% among 350,000 | AID 720511, 2013;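 active = mean added fluorescence quench of at least 8% versus neutral control, with both replicates also reaching 8%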;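 also: cells transiently co-express mutant CFTR-F508del with the halide-sensitive YFP; corrector assay measuring rescue of mutant channel to the surface after 24 h compound exposure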
Cneo AK release = Cryptococcus neoformans cell lysis inducers, primary screen, AK release luminescence, single concentration; C. neoformans lysis, adenylate kinase release luminescence, 4 h; normalised: neutral wells 0, clomiphene wells 100; lysis activity, % at 15 µM; hit rate 0.2% among 360,000;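 active = mean lysis activity across replicates of at least 80%, whatever share of replicates individually reach that level; inactive = mean lysis activity below 80%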
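Material – log-phase Cryptococcus neoformans yeast cells · Input – 5 × 10^6 yeast cells/mL · Medium – fresh YPD growth medium · Doses – single compound concentration per well · Timing – static 4 h at 37 °C with compound, 1 h detection · Detection – adenylate kinase release luminescence · Read-out – signal increase indicating cell lysis · Control set – Clomiphene as positive lysis control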
HIV Env fusion = inhibitors of HIV-1 Env-driven cell-cell fusion, primary screen, HeLa-JRFL effector, CEM21 target cells, luciferase. inhibition, % at 12.3 µM. hit rate 1.1% among 360,000. AID 651610, 2012;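 active = mean replicate inhibition score of at least 50 and every replicate individually at or above 50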;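 also: 0% = plate neutral controls and 100% = maraviroc near 300 nM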
miR-122 sensor = miR-122 Renilla sensor signal increase in Huh7, primary screen, miR-122 inhibitor project, cell-based, single point, plate reader; Huh7 miR-122 Renilla luciferase sensor, 48 h; neutral wells = 0, positive control = 100; activation (reporter increase), % at 12.5 µM; hit rate 0.3% among 340,000;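 active = mean replicate activation score at least 90 and every replicate individually at or above 90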;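 also: higher luciferase means less miR-122 activity so hits act as miR-122 inhibitors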
Ecoli rRNA inh = reduced GFP signal of wild-type E. coli, primary screen, bacterial rRNA inhibitor project, GFP/RFP fluorescence, OD600, single point. hit rate 1.6% among 350,000. E. coli WT GFP vs humanized-ribosome RFP mutants, 24 h; active compounds read low; DMSO median 0, no signal -100. GFP signal change (wild-type ribosome), % (test concentration not listed). AID 720706, 2013;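 active = significant combined selectivity score with lowered wild-type GFP, culture density cut under 30%, mutant RFP and density less affected; inactive = any of these conditions unmet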
The depositor's hits bear a star; ? = inconclusive; . = not tested or not shown; [ ] = remark or other dose.

SMILES | GSIS activator | CFTR F508del cor | Cneo AK release | HIV Env fusion | miR-122 sensor | Ecoli rRNA inh
Cc1ccc(-c2csc3nc(C(C)C)oc(=O)c23)c(C)c1 | -7 | -2 | 0 | 4 | 12 | -24*
O=C(O)COc1ccc(/C=C/c2ccc3cccc([N+](=O)[O-])c3n2)cc1 | -1 | -4 | -2 | . | 4 | -36
CCc1ccc(C(=O)NC(=S)NCc2cccnc2)cc1 | 4 | 2 | 87* | -12 | . | 1
COCC(=O)Nc1ccc2c(c1)OC[C@@H](C)N(Cc1cncnc1)C[C@@H](C)[C@@H](OC)CN(C)C2=O | 4 | 2 | . | . | 8[16.7 µM] | 2
Nc1ccc(N=Nc2ccc(N)cc2)cc1 | 0 | -1 | . | -49 | . | -25*
O=C(OCc1ccccc1)/C(=C/c1ccc(Cl)cc1)NC(=O)c1ccccc1Cl | 70* | . | -9 | . | -1 | .
C[C@@H]1CN([C@H](C)CO)S(=O)(=O)c2ccc(C#C[C@@H](C)O)cc2O[C@@H]1CN(C)Cc1ccncc1 | 8 | -3 | 83* | -7[16.7 µM] | 50[16.7 µM] | -1
O=C(CC1Sc2ccccc2NC1=O)NNc1cccc(Cl)c1Cl (centres undefined) | -4 | 8.3* | . | 19 | . | -8
Cc1noc(C)c1NC(=O)N(C)C[C@H]1Oc2ccc(NC(=O)NC(C)C)cc2CC(=O)N([C@@H](C)CO)C[C@@H]1C | 0 | -1 | 0 | 12[16.7 µM] | 11[16.7 µM] | -1
Cc1cccc[n+]1CC(=O)/C=C1\N(C)c2ccccc2C1(C)C | -87 | . | -5 | ? | -2 | 5
CC(C)NC(=O)N1CCCCN2[C@H](CO)[C@H](c3ccc(C#Cc4ccccc4)cc3)[C@@H]2C1 | -11 | 3 | 1 | . | -4[16.7 µM] | -58
CCNC(=O)C1(C)CCCN1Cc1cccc(C(F)(F)F)c1 (centres undefined) | 44* | -2 | -1 | 23 | . | 6
CSc1ccccc1C(=O)Nc1nc2ccccc2[nH]1 | -3 | 3 | -7 | -34 | -2 | 12
COC(=O)[C@]12CCCCC=C1N(Cc1ccccc1)C(=O)[C@H](CC(=O)N1CCCCC1)C2 | -33 | -2 | . | 8 | . | -26*
CC(=O)N(C)C[C@H]1Oc2ncc(-c3ccc(C#N)cc3)cc2C(=O)N([C@H](C)CO)C[C@@H]1C | 24 | -3 | -1 | 14[16.7 µM] | -3[16.7 µM] | 1
C[C@H]1CN([C@@H](C)CO)C(=O)c2cccc(NC(=O)c3nc4ccccc4s3)c2O[C@H]1CN(C)S(C)(=O)=O | 1 | -2 | -1 | 16[16.7 µM] | 2[16.7 µM] | -7
COc1ccc(S(=O)(=O)N2CCCCC2)cc1NC(=O)C1CCCO1 (centres undefined) | -5 | -1 | . | 4 | . | 2
O=C(Nc1cccc(S(=O)(=O)Nc2ccc(Cl)cc2)c1)c1ccccn1 | . | -1 | 3 | . | 129* | .
CC(=O)Nc1cc(S(=O)(=O)Nc2ccc(C)cc2)c(C)cc1C | . | . | -2 | . | 129* | .
Cc1c(C(=O)N/N=C/c2cccnc2)sc(=S)n1C | 6 | . | . | . | . | .
FC(F)(F)c1cc(CCN2CCNC[C@@H]2c2ccccc2)cc(C(F)(F)F)c1 | 115* | 1 | 20 | -4 | . | -39
CCOC(=O)C1=C(COC(=O)/C=C/c2ccc(OCC)c(OC)c2)NC(=O)NC1C (centres undefined) | 90* | -2 | . | 1 | . | -1
C[C@H](CO)N1C[C@H](C)[C@H](CN(C)Cc2ccc(C(F)(F)F)cc2)OCCCC[C@H](C)Oc2ccc(NC(=O)Nc3ccc4c(c3)OCO4)cc2C1=O | 16 | 3 | -1 | 69*[16.7 µM] | 4[16.7 µM] | -1
Cc1ccc(S(=O)(=O)N2CC[C@@H]3[C@H](CO)Nc4ccc(-c5ccccc5F)cc4[C@@H]32)cc1 | 18 | -2 | 90* | . | 62[16.7 µM] | 0
COc1cccc(-c2nnc(NC(=O)c3ccc(S(=O)(=O)N4CC(C)OC(C)C4)cc3)o2)c1 (centres undefined) | . | . | 3 | 55* | -9 | .
SMILES | GSIS activator | CFTR F508del cor | Cneo AK release | HIV Env fusion | miR-122 sensor | Ecoli rRNA inh
CC(=O)N1[C@@H]2c3ccc(C4=CCCC4)c(=O)n3C[C@H]1[C@H](CO)[C@H]2C(=O)NC1CCC1 | 5 | -1 | -4 | . | -7[16.7 µM] | 2
CN(C(=O)c1ccc(C#N)cc1)c1nnc(-c2cnccn2)s1 | 46* | -1 | -1 | -10 | 6 | 13
O=C(NNC(=S)NC1CCCCC1)c1ccc2c(c1)OCO2 | 1 | -3 | -3 | -15 | 106* | 2
CCCCCCCCN1N=N[C@H]2[C@H]1[C@@H]1C[C@H]2N(C(=O)OC(C)(C)C)O1 | -39 | 0 | 4 | 7 | -1 | -32*
CCOc1ccc(CNC(=O)CCc2cn(C)c3ccccc23)cc1OC | 10 | -3 | -3 | 7 | -2 | 8
CC(C)Oc1cccc(C(=O)C2CCCN(Cc3cnn(C(C)C)c3)C2)c1 (centres undefined) | -26 | 1 | . | 8 | . | 12
C[C@H](CO)N1C[C@H](C)[C@@H](CN(C)CC2CCCC2)Oc2cc(C3=CCCCC3)ccc2S1(=O)=O | -1 | -2 | 10 | 56*[16.7 µM] | 84[16.7 µM] | -1
COc1ccccc1NS(=O)(=O)c1ccc(C(=O)NCc2ccco2)cc1 | -1 | -4 | 0 | 12 | 7 | 6
C[C@@H]1CN([C@H](C)CO)C(=O)c2cccc(NC(=O)c3ccncc3)c2O[C@@H]1CN(C)Cc1ccc(-c2ccccc2)cc1 | -14 | 0 | 101* | . | 55[16.7 µM] | -4
COc1ccc(C(=O)c2ccc(Br)cc2)cc1 | 84* | . | 0 | -7 | -1 | .
